What was measured:
HT-29 [1] = assay: Growth inhibition of human HT-29 cells by MTT assay; format: functional, cell-based
Summary of the method: (§1)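 MTT assay in SKOV3 ovarian and HT-29 colon carcinoma cells, absorbance read at 570 nm. Triplicate wells in at least three independent assays; average IC50 reported.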

SK-OV-3 = assay: Growth inhibition of human SKOV3 cells by MTT assay; format: functional, cell-based; summary of the method: as §1
[2] = Stability assessed as cis-trans isomerization equilibrium by mesuring remaining compound level at 1.5 x 10^-2 M exposed to UV-visible light irradiation after 1.5 hrs by LC-HRMS method; format: physicochemical; conditions: read-out: Stability
[3] = Stability assessed as cis-trans isomerization equilibrium by mesuring remaining compound level at 1.5 x 10^-2 M exposed to UV-visible light irradiation after 22 hrs by LC-HRMS method; format: physicochemical; conditions: read-out: Stability
[4] = Stability assessed as cis-trans isomerization equilibrium at 1.5 x 10^-2 M under natural light conditions after 7 days by LC-HRMS method; format: physicochemical; conditions: 168 h, 15000 µM
Tubulin = Tubulin (Bos taurus, UniProt Q6B856+Q862L2+Q862F3); assay: Inhibition of bovine brain tubulin polymerization incubated for 60 mins by microplate reader based turbidimetry
HT-29 [5] = assay: Antitumor activity against human HT-29 cells xenografted in BALB/c mouse assessed as reduction in tumor volume at 50 and 150 mg/kg, ip administered once daily and measured on day 18; format: functional, organism-based; parameters: dose 150 mg/kg
Summary of the method: (§2)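 Female BALB/c nude mice (18–20 g) bearing HT-29 xenografts of around 100 mm³, randomized into six animals/treatment and twelve controls. Drug or vehicle given ip once a day for 18 days. Tumor volume and body weight recorded on d0 and d18. T/C (%) derived from relative tumor volume (Vt/Vo). Body weight change given as mean in g.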

HT-29 [6] = assay: Antitumor activity against human HT-29 cells xenografted in BALB/c mouse assessed as reduction in tumor volume at 150 mg/kg, ip administered once daily for 18 days; format: functional; conditions: route intraperitoneal; summary of the method: as §2
HT-29 [7] = assay: Antitumor activity against human HT-29 cells xenografted in BALB/c mouse assessed as reduction in tumor volume at 50 mg/kg, ip administered once daily for 18 days; format: functional; conditions: route intraperitoneal; summary of the method: as §2
Mus musculus [8] = assay: Toxicity in human HT-29 cells xenografted BALB/c mouse assessed as change in body weight at 150 mg/kg, ip administered once daily for 18 days (reference value: 2.5 g); format: organism-based; parameters: dose 150 mg/kg, route intraperitoneal; conditions: in vivo, 432 h; summary of the method: as §2
Mus musculus [9] = assay: Toxicity in human HT-29 cells xenografted BALB/c mouse assessed as change in body weight at 50 mg/kg, ip administered once daily for 18 days (reference value: 2.5 g); format: organism-based; parameters: dose 50 mg/kg, route intraperitoneal; conditions: in vivo, 432 h

| SMILES | IC50 (HT-29 [1]) | IC50 (SK-OV-3) | remaining at 1.5 h, 15000 µM [2] | IC50 (Tubulin) | other results |
| --- | --- | --- | --- | --- | --- |
| COc1ccc(/C=C2\c3cc(OC)c(OC)c(OC)c3CC[C@@H]2O)cc1[N+](=O)[O-] | 1.59 µM | 4.64 µM |  |  |  |
| COc1ccc(/C=C2\c3cc(OC)c(OC)c(OC)c3CC[C@@H]2O)cc1C#N | 0.005 µM | 0.02 µM |  |  |  |
| COc1ccc(/C=C2\c3cc(OC)c(OC)c(OC)c3CC[C@H]2O)cc1C(N)=O | 0.55 µM | 1.92 µM |  |  |  |
| COc1ccc(/C=C2\c3cc(OC)c(OC)c(OC)c3CC[C@@H]2O)cc1C(N)=O | 0.55 µM | 1.44 µM |  |  |  |
| COc1ccc2c(c1)CC[C@H](O)/C2=C/c1cc(OC)c(OC)c(OC)c1 | 0.001 µM | 0.001 µM | 98.9% | 0.41 µM | remaining at 22 h, 15000 µM [3]: 90.2%; Stability [4]: Stable; inhibition (HT-29 [5]): Dose-dependent effect; T/C (HT-29 [6]): 37%; T/C (HT-29 [7]): 61%; Activity (Mus musculus [8]): 1.8 g; Activity (Mus musculus [9]): 2.3 g |
| COc1ccc(/C=C\c2cc(OC)c(OC)c(OC)c2)cc1O [COMBRETASTATIN A4] | 0.001 µM | 0.001 µM | 99.1% |  | remaining at 22 h, 15000 µM [3]: 84%; Stability [4]: Stable; T/C (HT-29 [7]): 52%; Activity (Mus musculus [9]): 1.7 g |
| COc1ccc(/C=C2\c3cc(OC)c(OC)c(OC)c3CC[C@H]2O)cc1[N+](=O)[O-] | > 10 µM | > 10 µM |  |  |  |
| COc1ccc(/C=C2\c3cc(OC)c(OC)c(OC)c3CC[C@H]2O)cc1 | 2.6 µM | 3.78 µM | 99.1% | > 10 µM | remaining at 22 h, 15000 µM [3]: 93%; Stability [4]: Stable |
| COc1ccc2c(c1)CC[C@@H](O)/C2=C/c1cc(OC)c(OC)c(OC)c1 | 0.9 µM | 2.02 µM | 99.2% | > 10 µM | remaining at 22 h, 15000 µM [3]: 92%; Stability [4]: Stable |
| COc1ccc(/C=C2\c3cc(OC)c(OC)c(OC)c3CC[C@H]2O)cc1C#N | 0.2 µM | 0.6 µM |  |  |  |
| COc1ccc2c(c1)CCC(=O)/C2=C/c1cc(OC)c(OC)c(OC)c1 | 0.13 µM | 0.002 µM | 52.8% | 3.93 µM |  |
| COc1ccc(/C=C2\c3cc(OC)c(OC)c(OC)c3CC[C@@H]2O)cc1 | 2.46 µM | 7.03 µM | 99.4% | > 10 µM | remaining at 22 h, 15000 µM [3]: 92.6%; Stability [4]: Stable |

Continued, in another order:

| IC50 (HT-29 [1]) | IC50 (SK-OV-3) | remaining at 1.5 h, 15000 µM [2] | IC50 (Tubulin) | SMILES | other results |
| --- | --- | --- | --- | --- | --- |
| 0.22 µM | 0.72 µM |  |  | COc1ccc(/C=C2\c3cc(OC)c(OC)c(OC)c3CC[C@H]2O)cc1F |  |
| 0.16 µM | 0.74 µM |  |  | COc1ccc(/C=C2\c3cc(OC)c(OC)c(OC)c3CC[C@@H]2O)cc1N |  |
| 0.26 µM | 1.06 µM |  |  | COc1ccc(/C=C2\c3cc(OC)c(OC)c(OC)c3CC[C@@H]2O)cc1O |  |
| 0.79 µM | 1.59 µM |  |  | COc1ccc(/C=C2\c3cc(OC)c(OC)c(OC)c3CC[C@H]2O)cc1O |  |
| 3.97 µM | 1.34 µM |  |  | COc1ccc(/C=C2\c3cc(OC)c(OC)c(OC)c3CC[C@H]2O)cc1C |  |
| 2.56 µM | 0.73 µM |  |  | COc1ccc(/C=C2\c3cc(OC)c(OC)c(OC)c3CC[C@@H]2O)cc1C |  |
| 0.91 µM | 1.87 µM |  |  | COc1ccc(/C=C2\c3cc(OC)c(OC)c(OC)c3CC[C@H]2O)cc1N |  |
| 0.003 µM | 0.001 µM |  | 5.7 µM | COc1ccc(/C=C2\c3cc(OC)c(OC)c(OC)c3CC[C@@H]2O)cc1F |  |
